From ChEMBL document CHEMBL1148331, “Aziridinyldinitrobenzamides: synthesis and structure-activity relationships for activation by E. coli nitroreductase” (J Med Chem, 2004)
pIC50: −log10 of the molar value. Converted amounts (≈) assume the structure as drawn.

Experiments:
[1] = Partition coefficient (logP); assay type: physicochemical; conditions: octanol/water
How it was run: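 Partition measured between n-octanol and water.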

WiDr-NTR = assay: Growth inhibitory potency against NTR-Transfected (nitroreductase) human colon cell line known as WiDr-NTRneo cell line; assay type: functional, cell-based
How it was run: (§1)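 Log-phase cells were seeded in αMEM with 5% FBS at 50–800 cells/well and grown for 18 h. Prodrug was added from DMSO stock diluted in medium and left for 18 h, then washed out. Regrowth lasted 3 days for V79 and EMT6 lines and 4 days for WiDr and Skov3 lines. Cell density was read by sulforhodamine B staining. IC50 was interpolated as 50% of control absorbance on the same plate. Ratio = IC50 of parental (NTR-ve) line / IC50 of NTR-transfected line.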

[2] = Solubility in culture medium; assay type: physicochemical
How it was run: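 Solubility limit (mM) determined in cell culture medium.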

[3] = Ratio of growth inhibition of NTR-transfected human colon cell line to that of parental cell line (IC50 (NTR-)/IC50 (NTR+); assay type: functional; how it was run: as §1
EMT6 [4] = assay: Ratio of growth inhibition of NTR-transfected mouse mammary cell line to that of parental cell line (IC50 (NTR-)/IC50 (NTR+); assay type: functional; how it was run: as §1
SK-OV-3 [5] = assay: Ratio of growth inhibition of NTR-transfected human ovarian cell line to that of parental cell line (IC50 (NTR-)/IC50 (NTR+); assay type: functional; how it was run: as §1
SK-OV-3 [6] = assay: Growth inhibitory potency against NTR-Transfected (nitroreductase) human ovarian cell line known as SKOV3-NTR neo cell line; assay type: functional, cell-based; how it was run: as §1
V79 [7] = assay: Growth inhibitory potency against NTR-Transfected (nitroreductase) chinese hamster fibroblast known as V79-NTRpuro cell line; assay type: functional, cell-based; conditions: Cricetulus griseus; how it was run: as §1
EMT6 [8] = assay: Growth inhibitory potency against NTR-Transfected (nitroreductase) mouse mammary cell line known as EMT6-NTRpuro cell line; assay type: functional, cell-based; how it was run: as §1
WiDr [9] = assay: Effective concentration of 10% cell survival for targets in WiDr MCL (multicellular layer) grown from targets; assay type: functional, Homo sapiens
How it was run: (§2)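 WiDr multicellular layers were grown on collagen-coated inserts for 6 days. Cocultures held 10% WiDr-NTRneo activators and 90% WiDr targets; the other layers held targets only. Layers were exposed to prodrug over a range of concentrations for 5 h at 37 °C, stirred, under 5% CO2/95% O2. Cells were plated clonogenically, with activators selected in 0.3 mg/mL G418. After 14 days, colonies of more than 50 cells were counted and the concentration giving 10% survival was derived.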

Mus musculus [10] = assay: In vivo median growth delay against CD-1 nude mice bearing WiDr-nitroreductase tumors at a dose 1000 (umol/kg); assay type: functional
V79 [11] = assay: Effective concentration of 10% cell survival for targets in V79 MCL (multicellular layer) cocultures; assay type: functional, Cricetulus griseus
How it was run: (§3)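 V79 multicellular layers were grown on collagen-coated microporous inserts for 3 days, stirred, under 5% CO2/air. Cocultures held 3% V79-NTRpuro activators and 97% V79oua targets; the other layers held targets only. Layers were exposed to prodrug over a concentration range for 5 h at 37 °C under 5% CO2/95% O2. Cells were then plated clonogenically in 1 mM ouabain (targets) or 15 µM puromycin (activators). After 6 days, colonies of more than 50 cells were counted and the concentration giving 10% survival was taken.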

Mus musculus [12] = assay: In vivo activity against WiDr-nitroreductase tumors in mice at a dose of 1000 (umol/kg); 1/7; assay type: functional
WiDr [13] = assay: Effective concentration of 10% cell survival for activators in WiDr MCL (multicellular layer) cocultures; assay type: functional, Homo sapiens; how it was run: as §2
V79 [14] = assay: Effective concentration of 10% cell survival for targets in V79 MCL (multicellular layer) grown from targets; assay type: functional, Cricetulus griseus; how it was run: as §3
WiDr [15] = assay: Effective concentration of 10% cell survival for targets in WiDr MCL (multicellular layer) cocultures; assay type: functional, Homo sapiens; how it was run: as §2
Mus musculus [16] = assay: In vivo activity against WiDr-nitroreductase tumors in mice at a dose of 1000 (umol/kg); 2/7; assay type: functional
V79 [17] = assay: Effective concentration of 10% cell survival for activators in V79 MCL (multicellular layer) cocultures; assay type: functional, Cricetulus griseus; how it was run: as §3
Mus musculus [18] = assay: In vivo activity against WiDr-nitroreductase tumors in mice at a dose of 300 (umol/kg); 0/7; assay type: functional
Mus musculus [19] = assay: In vivo activity against WiDr-nitroreductase tumors in mice at a dose of 300 (umol/kg); 1/7; assay type: functional
Mus musculus [20] = assay: In vivo median growth delay against CD-1 nude mice bearing WiDr-nitroreductase tumors at a dose 300 (umol/kg); assay type: functional
Mus musculus [21] = assay: In vivo activity against WiDr-nitroreductase tumors in mice at a dose of 1000 (umol/kg); 0/6; assay type: functional
Mus musculus [22] = assay: In vivo median growth delay against CD-1 nude mice bearing WiDr-nitroreductase tumors at a dose 178 (umol/kg); assay type: functional
Mus musculus [23] = assay: In vivo activity against WiDr-nitroreductase tumors in mice at a dose of 178 (umol/kg); 4/7; assay type: functional
Mus musculus [24] = assay: In vivo activity against WiDr-nitroreductase tumors in mice at a dose of 178 (umol/kg); 0/3; assay type: functional
Mus musculus [25] = assay: In vivo activity against WiDr-nitroreductase tumors in mice at a dose of 178 (umol/kg); 2/7; assay type: functional
Mus musculus [26] = assay: In vivo activity against WiDr-nitroreductase tumors in mice at a dose of 178 (umol/kg); 1/7; assay type: functional
Mus musculus [27] = assay: In vivo activity against WiDr-nitroreductase tumors in mice at a dose of 200 (umol/kg); 31/53; assay type: functional
Mus musculus [28] = assay: In vivo activity against WiDr-nitroreductase tumors in mice at a dose of 200 (umol/kg); 12/53; assay type: functional
Mus musculus [29] = assay: In vivo median growth delay against CD-1 nude mice bearing WiDr-nitroreductase tumors at a dose 200 (umol/kg); assay type: functional
Mus musculus [30] = assay: In vivo activity against WiDr-nitroreductase tumors in mice at a dose of 750 (umol/kg); 0/7; assay type: functional
Mus musculus [31] = assay: In vivo median growth delay against CD-1 nude mice bearing WiDr-nitroreductase tumors at a dose 750 (umol/kg); assay type: functional
Mus musculus [32] = assay: In vivo activity against WiDr-nitroreductase tumors in mice at a dose of 750 (umol/kg); 1/7; assay type: functional

Compound | logP ([1]; read-out: logP) | pIC50 (WiDr-NTR) | solubility [2] | Ratio [3] | Ratio (EMT6 [4]) | Ratio (SK-OV-3 [5]) | pIC50 (SK-OV-3 [6]) | pIC50 (V79 [7]) | pIC50 (EMT6 [8]) | also measured
NC(=O)c1c([N+](=O)[O-])ccc(N2CC2)c1[N+](=O)[O-] | -0.17 | 4.24 | 2700 µM (≈ 681 µg/mL) | 5.9 | 9.2 | 9.6 | 4.18 | 3.87 | 4.57 | 
NC(=O)c1ccc([N+](=O)[O-])c(N2CC2)c1 | 0.47 | 4.20 | 430 µM (≈ 89.1 µg/mL) | 1.6 | 2.8 | 1.6 | 4.21 | 4.21 | 4.38 | 
O=C(NCC(O)CO)c1cc(N2CC2)c([N+](=O)[O-])cc1[N+](=O)[O-] (configuration not stated) | -1.04 | 5.43 | 22000 µM (≈ 7180 µg/mL) | 49 | 86.5 | 83.7 | 5.64 | 6.15 | 5.96 | T (WiDr [9]): 540 µM; Growth delay (Mus musculus [10]): >86 days; Tc (V79 [11]): 840 µM; Deaths (Mus musculus [12]): 1; Ac (WiDr [13]): 28 µM; T (V79 [14]): 1595 µM; Tc (WiDr [15]): 320 µM; Cures (Mus musculus [16]): 2; Ac (V79 [17]): 26 µM
O=C(NCCN1CCOCC1)c1cc(N2CC2)c([N+](=O)[O-])cc1[N+](=O)[O-] | 0.31 | 6.14 | 1800 µM (≈ 658 µg/mL) | 183 | 4020 | 1100 | 6.35 | 6.82 | 7.28 | Deaths (Mus musculus [18]): 0; T (WiDr [9]): 680 µM; Tc (V79 [11]): 470 µM; Ac (WiDr [13]): 8.5 µM; T (V79 [14]): 1600 µM; Tc (WiDr [15]): 105 µM; Ac (V79 [17]): 11.5 µM; Cures (Mus musculus [19]): 1; Growth delay (Mus musculus [20]): 35 days
O=C(NCC(O)CO)c1cc([N+](=O)[O-])cc([N+](=O)[O-])c1N1CC1 (configuration not stated) | -0.15 | 4.90 | 2500 µM (≈ 816 µg/mL) | 71 | 252 | 185 | 5.14 | 5.21 | 5.36 | Growth delay (Mus musculus [10]): 8 days; Cures (Mus musculus [21]): 0; Deaths (Mus musculus [12]): 1
NC(=O)c1cc([N+](=O)[O-])c(N2CC2)c([N+](=O)[O-])c1 | 0.59 | < 4.70 | 40 µM (≈ 10.1 µg/mL) |  |  |  | < 4.70 | < 4.70 | < 4.70 | 
CS(=O)(=O)c1cc([N+](=O)[O-])c(C(N)=O)cc1N1CC1 | -0.3 | 4.66 | 780 µM (≈ 223 µg/mL) | 10 | 25 | 19 | 4.66 | 4.40 | 4.96 | 
O=C(NCCN1CCOCC1)c1cc([N+](=O)[O-])cc([N+](=O)[O-])c1N1CC1 | 0.11 | 4.74 | 350 µM (≈ 128 µg/mL) | 32 | 177 | >72 | 4.96 | 5.14 | 5.47 | Growth delay (Mus musculus [22]): -1 days; Deaths (Mus musculus [23]): 4; Cures (Mus musculus [24]): 0
CN(CCN1CCOCC1)C(=O)c1cc(N2CC2)c([N+](=O)[O-])cc1[N+](=O)[O-] | -0.26 | 5.09 | 3300 µM (≈ 1250 µg/mL) | 21 | 309 | 46 | 4.89 | 5.74 | 5.74 | 
O=C(NCCCN1CCOCC1)c1cc(N2CC2)c([N+](=O)[O-])cc1[N+](=O)[O-] | -1.05 | 6.62 | 1600 µM (≈ 607 µg/mL) | 122 | 3310 | 732 | 6.82 | 7.32 | 7.40 | 
CS(=O)(=O)c1cc([N+](=O)[O-])c(N2CC2)cc1C(N)=O | -0.41 | 4.59 | 880 µM (≈ 251 µg/mL) | 33 | 125 | 160 | 5.20 | 5.06 | 5.44 | Growth delay (Mus musculus [22]): 17 days; Deaths (Mus musculus [25]): 2; Cures (Mus musculus [26]): 1
NC(=O)c1cc(N2CC2)c([N+](=O)[O-])cc1[N+](=O)[O-] [TRETAZICAR] |  | 5.94 |  | 51.1 | 947 | 317 | 6.19 |  |  | logP [1]: 0.14; T (WiDr [9]): 513 µM; Tc (V79 [11]): 173 µM; Ac (WiDr [13]): 33 µM; Cures (Mus musculus [27]): 31; T (V79 [14]): 1400 µM; Tc (WiDr [15]): 252 µM; Ac (V79 [17]): 23 µM; Deaths (Mus musculus [28]): 12; Growth delay (Mus musculus [29]): >87 days
NC(=O)c1cc(N2CC2)ccc1[N+](=O)[O-] | 0.7 | 4.05 | 3400 µM (≈ 704 µg/mL) |  |  |  |  | 4.09 | 4.17 | 
O=C(NCCn1ccnc1)c1cc(N2CC2)c([N+](=O)[O-])cc1[N+](=O)[O-] | -0.48 | 5.96 | 1100 µM (≈ 381 µg/mL) | 41.5 | 278 | 105 | 6.24 | 6.51 | 6.54 | 
CC(=O)CCNC(=O)c1cc(N2CC2)c([N+](=O)[O-])cc1[N+](=O)[O-] | 0.56 | 5.59 | 800 µM (≈ 258 µg/mL) | 63.6 | 1520 | 270 | 5.60 | 6.48 | 6.51 | Tc (V79 [11]): 200 µM; T (V79 [14]): 1900 µM; Ac (V79 [17]): 20 µM
O=C(NCCCCN1CCOCC1)c1cc(N2CC2)c([N+](=O)[O-])cc1[N+](=O)[O-] | -0.48 | 6.51 | 5600 µM (≈ 2200 µg/mL) | 93 | 12170 | 513 | 6.52 | 6.68 | 7.22 | 
CS(=O)(=O)c1cc([N+](=O)[O-])c(N2CC2)cc1C(=O)NCC(O)CO (configuration not stated) | -0.96 | 3.55 | 4150 µM (≈ 1490 µg/mL) | 10 | 32 | 26 | 3.80 | 3.88 | 4.07 | 
NC(=O)c1cc([N+](=O)[O-])cc([N+](=O)[O-])c1N1CC1 | 0.34 | 4.89 | 1300 µM (≈ 328 µg/mL) | 85 | 627 | 281 | 5.21 | 5.92 | 5.89 | Deaths (Mus musculus [30]): 0; Growth delay (Mus musculus [31]): 47 days; Tc (V79 [11]): >2000 µM; Cures (Mus musculus [32]): 1; T (V79 [14]): >2000 µM; Ac (V79 [17]): 450 µM
